Test results taken from ChEMBL document CHEMBL1135657, “Novel dual inhibitors of AChE and MAO derived from hydroxy aminoindan and phenethylamine as potential treatment for Alzheimer's disease” (J Med Chem, 2002).

How the values were obtained:
Acetylcholinesterase [1] = biological target: T1, Acetylcholinesterase (Homo sapiens, UniProt P22303); experiment: In vitro inhibitory concentration against purified Acetylcholinesterase of human erythrocytes
Butyrylcholinesterase [2] = biological target: T2, Butyrylcholinesterase (Equus caballus, UniProt Q9N1N9); experiment: In vitro inhibitory concentration against Butyrylcholinesterase of horse serum; value ranges from 0.25-0.40
In short: (§1)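 Ellman assay followed, with 200 µM butyrylthiocholine as substrate. Runs were in triplicate with four-point dose-response curves. IC50 and fiducial limits came from log concentration versus % inhibition.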

Acetylcholinesterase [3] = biological target: T1, Acetylcholinesterase; experiment: In vitro inhibitory concentration against purified Acetylcholinesterase of human erythrocytes; value ranges from 224-1012
Butyrylcholinesterase [4] = biological target: T2, Butyrylcholinesterase; experiment: In vitro inhibitory concentration against Butyrylcholinesterase of horse serum; value ranges from 0.8-3.2
[5] = biological target: T3, Amine oxidase [flavin-containing] B (Rattus norvegicus, UniProt P19643); experiment: In vitro inhibitory concentration against Monoamine oxidase B of rat brain homogenates; assay type: tissue-based
T3 sequence (P19643 whole entry): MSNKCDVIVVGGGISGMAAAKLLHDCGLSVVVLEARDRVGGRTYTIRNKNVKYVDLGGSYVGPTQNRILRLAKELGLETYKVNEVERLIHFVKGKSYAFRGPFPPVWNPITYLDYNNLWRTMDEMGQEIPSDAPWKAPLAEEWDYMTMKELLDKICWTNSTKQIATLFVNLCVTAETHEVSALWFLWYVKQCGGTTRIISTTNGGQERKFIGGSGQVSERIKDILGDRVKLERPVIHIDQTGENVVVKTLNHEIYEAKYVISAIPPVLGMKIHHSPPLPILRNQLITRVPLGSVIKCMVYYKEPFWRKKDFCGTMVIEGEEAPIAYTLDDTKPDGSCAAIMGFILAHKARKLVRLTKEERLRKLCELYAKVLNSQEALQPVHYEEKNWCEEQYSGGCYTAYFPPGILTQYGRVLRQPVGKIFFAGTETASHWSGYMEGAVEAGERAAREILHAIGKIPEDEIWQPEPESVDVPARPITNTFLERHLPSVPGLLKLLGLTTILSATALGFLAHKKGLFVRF

Acetylcholinesterase [6] = biological target: T1, Acetylcholinesterase; experiment: In vitro inhibitory concentration against purified Acetylcholinesterase of human erythrocytes; value ranges from 11.9-128
[7] = biological target: T4, Amine oxidase [flavin-containing] A (Rattus norvegicus, UniProt P21396); experiment: In vitro inhibitory concentration against Monoamine oxidase A of rat brain homogenates; value ranges from 190-310; assay type: tissue-based
T4 sequence (P21396 whole entry): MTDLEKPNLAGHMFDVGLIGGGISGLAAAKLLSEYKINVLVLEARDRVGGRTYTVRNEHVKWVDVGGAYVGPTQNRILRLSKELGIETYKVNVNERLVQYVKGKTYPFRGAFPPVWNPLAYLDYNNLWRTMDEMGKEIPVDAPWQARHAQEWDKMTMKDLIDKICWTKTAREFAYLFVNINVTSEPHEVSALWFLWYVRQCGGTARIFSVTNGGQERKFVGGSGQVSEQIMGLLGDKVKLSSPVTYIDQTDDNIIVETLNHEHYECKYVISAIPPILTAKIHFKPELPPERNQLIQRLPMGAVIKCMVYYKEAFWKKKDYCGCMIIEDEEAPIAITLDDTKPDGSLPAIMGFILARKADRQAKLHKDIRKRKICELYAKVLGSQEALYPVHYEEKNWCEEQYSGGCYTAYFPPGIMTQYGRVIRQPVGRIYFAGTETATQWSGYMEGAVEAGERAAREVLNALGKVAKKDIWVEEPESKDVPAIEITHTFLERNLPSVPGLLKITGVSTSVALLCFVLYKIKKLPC

Acetylcholinesterase [8] = biological target: T1, Acetylcholinesterase; experiment: In vitro inhibitory concentration against purified Acetylcholinesterase of human erythrocytes; value ranges from […]-[…]
Butyrylcholinesterase [9] = biological target: T2, Butyrylcholinesterase; experiment: In vitro inhibitory concentration against Butyrylcholinesterase of horse serum; value ranges from 0.85-1.96; in short: as §1
[10] = biological target: T3, Amine oxidase [flavin-containing] B; experiment: In vitro inhibitory concentration against Monoamine oxidase B of rat brain homogenates; value ranges from 90-260
[11] = biological target: T4, Amine oxidase [flavin-containing] A; experiment: In vitro inhibitory concentration against Monoamine oxidase A of rat brain homogenates; value ranges from 0.72-0.97; assay type: tissue-based
Butyrylcholinesterase [12] = biological target: T2, Butyrylcholinesterase; experiment: In vitro inhibitory concentration against Butyrylcholinesterase of horse serum; value ranges from 0.016-0.021; in short: as §1
Acetylcholinesterase [13] = biological target: T1, Acetylcholinesterase
[14] = biological target: T4, Amine oxidase [flavin-containing] A; experiment: In vitro inhibitory concentration against Monoamine oxidase A of rat brain homogenates; value ranges from 290-920; assay type: tissue-based
[15] = biological target: T4, Amine oxidase [flavin-containing] A; experiment: In vitro inhibitory concentration against Monoamine oxidase A of rat brain homogenates; value ranges from 260-420; assay type: tissue-based
[16] = biological target: T3, Amine oxidase [flavin-containing] B; experiment: In vitro inhibitory concentration against Monoamine oxidase B of rat brain homogenates; value ranges from 590-900
Acetylcholinesterase [17] = biological target: T1, Acetylcholinesterase; experiment: In vitro inhibitory concentration against purified Acetylcholinesterase of human erythrocytes; value ranges from 28.1-58.3
Butyrylcholinesterase [18] = biological target: T2, Butyrylcholinesterase; experiment: In vitro inhibitory concentration against Butyrylcholinesterase of horse serum; value ranges from 4.9-11.2; in short: as §1
Acetylcholinesterase [19] = biological target: T1, Acetylcholinesterase; remark: listed apart in the source
Acetylcholinesterase [20] = biological target: T1, Acetylcholinesterase; experiment: In vitro inhibitory concentration against purified Acetylcholinesterase of human erythrocytes; value ranges from 1.28-3.30
Butyrylcholinesterase [21] = biological target: T2, Butyrylcholinesterase; experiment: In vitro inhibitory concentration against Butyrylcholinesterase of horse serum; value ranges from 0.99-1.91; in short: as §1
[22] = biological target: T4, Amine oxidase [flavin-containing] A; experiment: In vitro inhibitory concentration against Monoamine oxidase A of rat brain homogenates; value ranges from 7.6-12.5; assay type: tissue-based
Acetylcholinesterase [23] = biological target: T1, Acetylcholinesterase; experiment: In vitro inhibitory concentration against purified Acetylcholinesterase of human erythrocytes; value ranges from 0.008-0.012
Butyrylcholinesterase [24] = biological target: T2, Butyrylcholinesterase; experiment: In vitro inhibitory concentration against Butyrylcholinesterase of horse serum; value ranges from 0.009-0.024; in short: as §1
[25] = biological target: T4, Amine oxidase [flavin-containing] A; experiment: In vitro inhibitory concentration against Monoamine oxidase A of rat brain homogenates; value ranges from 29-44; assay type: tissue-based
[26] = biological target: T3, Amine oxidase [flavin-containing] B; experiment: In vitro inhibitory concentration against Monoamine oxidase B of rat brain homogenates; value ranges from 6-350
Acetylcholinesterase [27] = biological target: T1, Acetylcholinesterase; experiment: In vitro inhibitory concentration against purified Acetylcholinesterase of human erythrocytes; value ranges from 5.5-45.9
Acetylcholinesterase [28] = biological target: T1, Acetylcholinesterase; experiment: In vitro inhibitory concentration against purified Acetylcholinesterase of human erythrocytes; value ranges from 0.49-0.58
Butyrylcholinesterase [29] = biological target: T2, Butyrylcholinesterase; experiment: In vitro inhibitory concentration against Butyrylcholinesterase of horse serum; value ranges from 2.1-4.1; in short: as §1
Acetylcholinesterase [30] = biological target: T1, Acetylcholinesterase; experiment: In vitro inhibitory concentration against purified Acetylcholinesterase of human erythrocytes; value ranges from 1.7-6.4
[31] = Bimolecular rate constant for carbamoylation of ACHE; assay type: ADME
In short: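 Human erythrocyte AChE preincubated with inhibitor at 37 °C in 0.1 M phosphate buffer, pH 7.4, under Ellman conditions with 200 µM […]. Pseudo-first-order rate constants (k_obs) for progressive inhibition were obtained at 4-5 inhibitor concentrations. The apparent bimolecular carbamylation constant k_i was calculated from these.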

T1 sequence (P22303 whole entry): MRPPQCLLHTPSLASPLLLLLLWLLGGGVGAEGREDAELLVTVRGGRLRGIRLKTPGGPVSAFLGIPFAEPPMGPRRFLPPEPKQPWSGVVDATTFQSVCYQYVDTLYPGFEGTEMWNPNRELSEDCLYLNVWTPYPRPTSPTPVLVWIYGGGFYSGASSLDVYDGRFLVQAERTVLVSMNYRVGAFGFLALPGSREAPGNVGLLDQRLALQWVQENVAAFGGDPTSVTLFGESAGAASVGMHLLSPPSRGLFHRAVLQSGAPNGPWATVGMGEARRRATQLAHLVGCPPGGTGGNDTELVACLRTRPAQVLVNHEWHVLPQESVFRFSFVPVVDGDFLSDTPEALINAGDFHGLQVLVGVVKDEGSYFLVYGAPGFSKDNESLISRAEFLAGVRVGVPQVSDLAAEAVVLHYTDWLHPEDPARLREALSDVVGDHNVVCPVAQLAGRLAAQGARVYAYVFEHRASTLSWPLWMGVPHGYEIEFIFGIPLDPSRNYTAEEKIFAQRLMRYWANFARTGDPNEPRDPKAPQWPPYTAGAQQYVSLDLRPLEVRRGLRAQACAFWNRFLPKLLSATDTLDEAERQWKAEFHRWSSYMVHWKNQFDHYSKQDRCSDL
T2 sequence (Q9N1N9 whole entry): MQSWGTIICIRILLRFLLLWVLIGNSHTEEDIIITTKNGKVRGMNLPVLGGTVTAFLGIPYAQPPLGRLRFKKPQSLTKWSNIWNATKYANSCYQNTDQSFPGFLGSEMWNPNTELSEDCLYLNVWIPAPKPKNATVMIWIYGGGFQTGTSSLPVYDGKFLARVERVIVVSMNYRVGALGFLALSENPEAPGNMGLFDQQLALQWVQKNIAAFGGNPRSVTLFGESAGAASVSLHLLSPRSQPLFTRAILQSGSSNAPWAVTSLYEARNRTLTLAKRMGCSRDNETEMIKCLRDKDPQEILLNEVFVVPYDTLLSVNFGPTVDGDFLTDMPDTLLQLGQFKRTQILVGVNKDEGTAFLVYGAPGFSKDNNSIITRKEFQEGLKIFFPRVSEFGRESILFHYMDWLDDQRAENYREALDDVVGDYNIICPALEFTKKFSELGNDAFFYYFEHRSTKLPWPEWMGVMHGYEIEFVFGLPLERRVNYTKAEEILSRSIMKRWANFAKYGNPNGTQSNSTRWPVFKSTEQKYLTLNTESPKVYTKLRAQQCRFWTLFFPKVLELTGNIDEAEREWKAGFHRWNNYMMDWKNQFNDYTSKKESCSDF

C#CCN(C)C1CCc2cccc(OC(=O)N(C)CCC)c21 (stereo not drawn)
IC50 (Acetylcholinesterase [1]): > 1000 µM

C#CCNC1CCc2cccc(OC(=O)N(C)CC)c21 (stereo not drawn)
IC50 (Butyrylcholinesterase [2]): 0.31 µM | IC50 (Acetylcholinesterase [3]): 525 µM

C#CCNC1CCc2ccc(OC(=O)N(C)CC)cc21 (stereo not drawn)
IC50 (Butyrylcholinesterase [4]): 1.5 µM | IC50 [5]: > 1000 µM | IC50 (Acetylcholinesterase [6]): 47 µM | IC50 [7]: 250 µM

CNC1CCc2ccc(OC(=O)N(C)C)cc21 (stereo not drawn)
IC50 (Acetylcholinesterase [8]): 1.07 µM | IC50 (Butyrylcholinesterase [9]): 0.95 µM

C#CCNC1CCc2c(OC(=O)N(C)CC)cccc21 (stereo not drawn)
IC50 [10]: 150 µM | IC50 [11]: 0.83 µM | IC50 (Butyrylcholinesterase [12]): 0.019 µM | IC50 (Acetylcholinesterase [13]): 2.15 µM

CCNC1CCc2ccc(OC(=O)N(C)C)cc21 (stereo not drawn)
IC50 (Acetylcholinesterase [8]): 24.5 µM | IC50 [14]: 500 µM

C#CCN(C)C1CCc2cccc(OC(=O)N(C)C)c21 (stereo not drawn)
IC50 [15]: 330 µM | IC50 [16]: 730 µM

CCN(C)C(=O)Oc1ccc2c(c1)C(NC)CC2 (stereo not drawn)
IC50 (Acetylcholinesterase [17]): 38.6 µM

C#CCN(C)C1CCc2ccc(OC(=O)N(C)CCC)cc21 (stereo not drawn)
IC50 (Acetylcholinesterase [1]): > 1000 µM

C#CCNC1CCc2ccc(OC(=O)N(C)c3ccc(OC)cc3)cc21 (stereo not drawn)
IC50 (Butyrylcholinesterase [18]): 6.4 µM | IC50 (Acetylcholinesterase [19]): 0.86 µM

C#CCNC1CCc2ccc(OC(=O)NCC)cc21 (stereo not drawn)
IC50 (Acetylcholinesterase [8]): 13.7 µM

C#CCNC1CCc2ccc(OC(=O)N(C)Cc3ccccc3)cc21 (stereo not drawn)
IC50 (Acetylcholinesterase [20]): 1.78 µM | IC50 (Butyrylcholinesterase [21]): 1.26 µM

C#CCN(C)C1CCc2ccc(OC(=O)N(C)CC)cc21 (stereo not drawn)
IC50 (Acetylcholinesterase [1]): > 1300 µM

C#CCNC1CCc2ccc(OC(=O)N(CC)C3CCCCC3)cc21 (stereo not drawn)
IC50 (Acetylcholinesterase [8]): 17.9 µM

CN(C)C(=O)Oc1cccc2c1CCC2N (stereo not drawn)
IC50 [5]: > 1000 µM | IC50 [22]: 9.8 µM | IC50 (Acetylcholinesterase [23]): 0.009 µM | IC50 (Butyrylcholinesterase [24]): 0.014 µM

C#CCN(C)C1CCc2ccc(OC(=O)N(C)C)cc21 (stereo not drawn)
IC50 [25]: 36 µM | IC50 [26]: 47 µM | IC50 (Acetylcholinesterase [27]): 12.9 µM

CCCCCCN(C)C(=O)Oc1ccc2c(c1)C(N)CC2 (stereo not drawn)
IC50 (Acetylcholinesterase [28]): 0.53 µM

C#CCNC1CCc2cccc(OC(=O)N(C)C)c21 (stereo not drawn)
IC50 (Butyrylcholinesterase [29]): 2.8 µM | IC50 (Acetylcholinesterase [30]): 2.5 µM

CNC1CCc2cccc(OC(=O)N(C)C)c21 (stereo not drawn)
IC50 (Acetylcholinesterase [8]): 0.51 µM

CCN(C)C(=O)Oc1cccc([C@H](C)N(C)C)c1 [RIVASTIGMINE]
Bimolecular carbamoylation rate constant (ki) [31]: 23.87 M⁻¹ s⁻¹
